Experimental data: publication PMC5935190 (Drug Design, Development and Therapy, 2018)
In brackets after ≈: the same amount, converted by molar mass. Entries after “also recorded” stand apart in the source; their conditions may differ.

How the values were obtained:
[1] = molecular target: T1, M. tuberculosis BioA (Mycobacterium tuberculosis, UniProt P9WQ81); test: biochemical; format: biochemical
T1 sequence (P9WQ81 1-437): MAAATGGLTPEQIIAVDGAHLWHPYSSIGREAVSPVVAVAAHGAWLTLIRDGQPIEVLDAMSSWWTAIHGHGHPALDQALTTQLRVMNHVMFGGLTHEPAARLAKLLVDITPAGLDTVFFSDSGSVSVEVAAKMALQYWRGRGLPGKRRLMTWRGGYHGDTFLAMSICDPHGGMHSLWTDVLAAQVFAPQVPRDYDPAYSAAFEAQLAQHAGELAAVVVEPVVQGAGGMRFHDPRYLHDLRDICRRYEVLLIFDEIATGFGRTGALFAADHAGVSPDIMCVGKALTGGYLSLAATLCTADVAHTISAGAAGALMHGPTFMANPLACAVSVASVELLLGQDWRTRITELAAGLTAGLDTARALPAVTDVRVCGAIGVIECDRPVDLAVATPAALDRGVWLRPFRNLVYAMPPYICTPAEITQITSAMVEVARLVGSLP

[2] = tested on: M. tuberculosis H37Rv; test: microbe, parasite or virus in culture; format: cell-based; conditions: Mycobacterium tuberculosis, read-out: MIC90 in Sauton's medium
[3] = tested on: Chinese hamster ovary cell line (CHO); test: Cytotoxicity assay; format: cell-based; conditions: at 50 μg/mL
In short: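 CHO cells were grown in DMEM with 10% FBS and 1X antibiotic-antimycotic, then seeded at 1×10^4 cells per well. They were exposed to the test compound at 1 μg/mL to 200 μg/mL for 48 h. 0.01% resazurin dye was then added to measure cell viability.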

[4] = tested on: M. tuberculosis H37Rv; format: cell-based, Mycobacterium tuberculosis

Row | Compound | IC50 ([1]; IC50 (μM) BioA) [µM] | IC50 ([1]; IC50 (μg/mL) BioA, mean ± SD) [µM] | MIC90 [2] [µg/mL] | Toxicity in CHO cell line [3] | Percent inhibition of BioA at 100 μg/mL [1] | MIC90 (μM) for M. tuberculosis growth inhibition [4] [µM] | MIC90 (μg/mL) for M. tuberculosis growth inhibition [4] [µg/mL]
1 | CC1(c2ccc(S(=O)(=O)c3ccccc3)cc2)OC(=O)C=CC1=O (stereo not shown) [Compound A65, 6-methyl-6-[4-(phenylsulfonyl)phenyl]-2H-pyran-2,5(6H)-dione] | 114 | 114 | 80 (≈ 234 µM) | moderate toxicity | – | – | –
2 | O=C(O)c1ccc(C=NNC(=O)c2cccc3ccccc23)cc1 [Compound X21] | – | – | – | – | weak inhibition; also recorded: poor inhibition | 7.86 | 2.5
